Measured values published in ChEMBL document CHEMBL4385626, “SAR optimization studies on modified salicylamides as a potential treatment for acute myeloid leukemia through inhibition of the CREB pathway” (Bioorg Med Chem Lett, 2019).
The source made the active and inactive calls. The rule behind the calls is not given here.

How the values were obtained:
[1] = test system: HL-60; experiment: Cytotoxicity against human HL60 cells incubated for 3 days by CellTiter-Glo luminescent assay; assay type: functional, cell-based; details: HL-60, 72 h
Outline: (§1)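 CellTiter-Glo viability read-out on leukemia cell lines. IC50 reported as the average of triplicates.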

[2] = test system: KG-1; experiment: Cytotoxicity against human KG1 cells incubated for 3 days by CellTiter-Glo luminescent assay; assay type: functional, cell-based; details: KG-1, 72 h; outline: as §1
[3] = test system: Jurkat; experiment: Cytotoxicity against human Jurkat cells incubated for 3 days by CellTiter-Glo luminescent assay; assay type: functional, cell-based; details: 72 h; outline: as §1
[4] = test system: NALM-6; experiment: Cytotoxicity against human NALM6 cells incubated for 3 days by CellTiter-Glo luminescent assay; assay type: functional, cell-based; details: NALM-6, 72 h; outline: as §1
[5] = test system: Bone marrow cell; experiment: Cytotoxicity against human bone marrow cells incubated for 3 days by CellTiter-Glo luminescent assay; assay type: cell-based; details: 72 h
[6] = Metabolic stability in human liver microsomes assessed as half life in presence of NADPH by LC-MS/MS analysis; assay type: ADME, Microsome
[7] = Metabolic stability in mouse liver microsomes assessed as half life in presence of NADPH by LC-MS/MS analysis; assay type: ADME, Microsome
[8] = species on record: Homo sapiens; experiment: Inhibition of CBP KIX domain (unknown origin) binding to BODIPY-labeled phosphorylated CREB KID domain (unknown origin) interaction pre-incubated for 30 mins by fluorescence polarization assay
Outline: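 Fluorescence polarization with BODIPY-labeled phosphorylated CREB KID domain and the CBP KIX domain. Polarization reports the degree of KIX-KID binding.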

[9] = Inhibition of KIX-RLucC fused CBP (unknown origin) binding to KID-RLucN fused CREB (unknown origin) transfected in human HEK293 cells preincubated with compound 30 mins before forskolin addition and measured after 90 mins in presence of coelenterazine by split Renilla luciferase complementation assay
[10] = Elimination half life in NSG mouse at 2 mg/kg, iv measured after 7 to 150 mins by LC/MS/MS analysis; assay type: ADME, organism-based; details: in vivo, read-out: beta t1/2 (converted)
Outline: (§2)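 Single IV dose of 2 mg/kg to NSG mice (NOD.Cg-Prkdc scid Il2rg tm1Wjl/SzJ), vehicle DMSO/Kolliphor EL/water (3/5/82). Compound levels measured in plasma at various times after injection. PK parameters derived from the plasma time-concentration profiles.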

[11] = AUC (0 to t) in NSG mouse at 2 mg/kg, iv measured after 7 to 150 mins by LC/MS/MS analysis; assay type: ADME, organism-based; details: in vivo; outline: as §2
[12] = AUC (0 to infinity) in NSG mouse at 2 mg/kg, iv measured after 7 to 150 mins by LC/MS/MS analysis; assay type: ADME, organism-based; parameters: dose 2 mg/kg, time infinity, route intravenous; details: in vivo; outline: as §2
[13] = MRT (0 to infinity) in NSG mouse at 2 mg/kg, iv measured after 7 to 150 mins by LC/MS/MS analysis; assay type: ADME, organism-based; details: in vivo; outline: as §2
[14] = Apparent volume of distribution in NSG mouse at 2 mg/kg, iv measured after 7 to 150 mins by LC/MS/MS analysis; assay type: ADME, organism-based; details: in vivo; outline: as §2
[15] = Clearance in NSG mouse at 2 mg/kg, iv measured after 7 to 150 mins by LC/MS/MS analysis; assay type: ADME, organism-based; details: in vivo; outline: as §2
[16] = Volume of distribution at steady state in NSG mouse at 2 mg/kg, iv measured after 7 to 150 mins by LC/MS/MS analysis; assay type: ADME, organism-based; details: in vivo; outline: as §2
[17] = Plasma concentration in NSG mouse at 2 mg/kg, iv measured after 7 to 150 mins by LC/MS/MS analysis; assay type: ADME, organism-based; details: in vivo; outline: as §2
[18] = test system: HL-60; experiment: Induction of apoptosis in human HL60 cells assessed as early apoptotic cells at 1 uM incubated for 1 day by AnnexinV/DAPI double staining based flow cytometric analysis (reference value: 3.2 +/- 0.1%); assay type: functional
[19] = test system: HL-60; experiment: Induction of apoptosis in human HL60 cells assessed as late apoptotic cells at 1 uM incubated for 1 day by AnnexinV/DAPI double staining based flow cytometric analysis (reference value: 1.2 +/- 0.03%); assay type: functional
[20] = test system: HL-60; experiment: Induction of apoptosis in human HL60 cells assessed as PARP cleavage level at 1 uM incubated for 1 day by DAPI staining based flow cytometric analysis (reference value: 1.2 +/- 0.1%); assay type: functional
[21] = test system: HL-60; experiment: Induction of cell cycle arrest in human HL60 cells assessed as accumulation at G1 phase at 1 uM incubated for 1 day by DAPI staining based flow cytometric analysis (reference value: 48.37 +/- 0.15%); assay type: functional
[22] = test system: HL-60; experiment: Induction of cell cycle arrest in human HL60 cells assessed as S phase at 1 uM incubated for 1 day by DAPI staining based flow cytometric analysis (reference value: 27.5 +/- 0.57%); assay type: functional
[23] = test system: HL-60; experiment: Induction of cell cycle arrest in human HL60 cells assessed as G2 phase at 1 uM incubated for 1 day by DAPI staining based flow cytometric analysis (reference value: 21.4 +/- 0.42%); assay type: functional
[24] = test system: HL-60; experiment: Induction of cell cycle arrest in human HL60 cells assessed as M phase at 1 uM incubated for 1 day by DAPI staining based flow cytometric analysis (reference value: 2.64 +/- 0.06%); assay type: functional
[25] = species on record: Homo sapiens; experiment: Inhibition of CREB in human HL60 cells assessed as downregulation of RFC3 gene expression at 1 uM incubated for 1 day by RT-qPCR analysis; assay type: cell-based
Outline: (§3)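 HL60 cells given 1 μM compound for 1 d. RFC3 and POLD2 mRNA measured by RT-qPCR and normalized to 7SL lncRNA. Results given as mean of three independent experiments ± SEM.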

[26] = species on record: Homo sapiens; experiment: Inhibition of CREB in human HL60 cells assessed as downregulation of POLD2 gene expression at 1 uM incubated for 1 day by RT-qPCR analysis; assay type: cell-based; outline: as §3
[27] = test system: HL-60; experiment: Induction of cell cycle arrest in human HL60 cells assessed as cyclin B expression in G2 phase by measuring as fluorescence intensity level at 1 uM incubated for 1 day by flow cytometric analysis (reference value: 1196.33 +/- 40.48); assay type: functional

SMILES | half-life [6] | half-life [7] | IC50 [9] | IC50 [1] | IC50 [2] | IC50 [3] | IC50 [4] | other results
O=C(Nc1ccc(C(F)(F)F)cc1)c1ccc(Br)cc1O | – | – | – | 360 nM | 340 nM | 500 nM | 690 nM | –
N#Cc1cc(Cl)ccc1NC(=O)c1ccc2cccnc2c1O | – | – | – | 790 nM | 3540 nM | 170 nM | 280 nM | –
O=C(Nc1ccc(C(F)(F)F)cc1)c1cc(Br)c(-c2ccccc2)cc1O | – | – | – | 540 nM | 400 nM | 740 nM | 1000 nM | –
O=C(Nc1ccc(C(F)(F)F)cc1)c1ccc(Cl)cc1O | – | – | – | 630 nM | 580 nM | 670 nM | 1180 nM | –
O=C(Nc1cc(C(F)(F)F)cc(C(F)(F)F)c1)c1cc(Cl)c(-c2ccccc2)cc1O | – | – | – | 790 nM | 430 nM | 540 nM | 560 nM | –
O=C(Nc1cc(C(F)(F)F)cc(C(F)(F)F)c1)c1ccc(-c2ccccc2)cc1O | – | – | – | 1140 nM | 860 nM | 1240 nM | 1580 nM | –
COc1cccc(O)c1C(=O)Nc1ccc(C#N)cc1 | – | – | > 7000 nM | > 10000 nM | > 10000 nM | – | – | –
O=C(Nc1ccc(C(F)(F)F)c(Cl)c1)c1cc(Cl)ccc1O | – | – | – | 460 nM | 450 nM | 690 nM | 1220 nM | –

Further lines, with some results ahead:

half-life [6] | half-life [7] | IC50 [9] | SMILES | IC50 [1] | IC50 [2] | IC50 [3] | IC50 [4] | other results
52 min | 29.1 min | 1240 nM | O=C(Nc1cc(C(F)(F)F)cc(C(F)(F)F)c1)c1cc(Br)ccc1O | 290 nM | 300 nM | 350 nM | 590 nM | IC50 [5]: > 10000 nM; inhibition [8]: Active
159 min | 31.8 min | 2530 nM | O=C(Nc1cc(C(F)(F)F)cc(C(F)(F)F)c1)c1ccc(Cl)cc1O | 200 nM | 620 nM | 570 nM | 850 nM | inhibition [8]: Active
– | – | > 7000 nM | N#Cc1ccc(C(=O)Nc2cc3ccccc3cc2O)cc1 | > 10000 nM | > 10000 nM | – | – | –
– | – | 3030 nM | N#Cc1ccc(NC(=O)c2cc(Br)ccc2O)cc1 | 620 nM | 1290 nM | – | – | –
– | – | > 7000 nM | N#Cc1ccc(NC(=O)c2ccc3ccccc3c2)cc1 | > 10000 nM | > 10000 nM | – | – | –
159 min | 159 min | 1550 nM | O=C(Nc1cc(C(F)(F)F)cc(C(F)(F)F)c1)c1cc(Br)c(-c2ccccc2)cc1O | 430 nM | 300 nM | 680 nM | 840 nM | IC50 [5]: > 10000 nM; half-life [10]: 123 min; AUC(0-t) [11]: 2250 ng·h/mL; AUC(0-inf) [12]: 2330 ng·h/mL; MRT inf [13]: 61 min; Vz [14]: 0.003 mg/ng/mL; CL [15]: 0.00086 mg/ng/mL/h; Vdss [16]: 0.00087 mg/ng/mL; Cp [17]: 19 ng/mL; Activity [18]: 8.8%; Activity [19]: 30.9%; Activity [20]: 58.1%; Activity [21]: 69.77%; Activity [22]: 14.27%; Activity [23]: 14.37%; Activity [24]: 1.23%; inhibition [25]: Active; inhibition [26]: Active; inhibition [8]: Active
– | – | 1520 nM | O=C(Nc1ccc([N+](=O)[O-])cc1Cl)c1cc(F)ccc1O | 280 nM | 490 nM | 530 nM | 910 nM | –
44.9 min | 5.5 min | 4030 nM | N#Cc1ccc(NC(=O)c2cc3ccccc3cc2O)cc1 | 1580 nM | – | – | – | IC50 [5]: > 10000 nM
124 min | 157 min | – | N#Cc1ccc(NC(=O)c2ccc3cccnc3c2O)cc1 | 370 nM | 2320 nM | 180 nM | 130 nM | IC50 [5]: 3070 nM; half-life [10]: 83.4 min; AUC(0-t) [11]: 4070 ng·h/mL; AUC(0-inf) [12]: 4090 ng·h/mL; MRT inf [13]: 27.5 min; Vz [14]: 0.00098 mg/ng/mL; CL [15]: 0.00049 mg/ng/mL/h; Vdss [16]: 0.00022 mg/ng/mL; Activity [18]: 6.3%; Activity [19]: 3%; Activity [20]: 17.3%; Activity [22]: 33.7%; FI [27]: 875.33; inhibition [25]: inactive; inhibition [26]: inactive
– | – | > 7000 nM | COc1ccc(O)c(C(=O)Nc2ccc(C#N)cc2)c1 | > 10000 nM | > 10000 nM | – | – | –
– | – | 3990 nM | N#Cc1ccc(NC(=O)c2cc(Cl)ccc2O)cc1 | 700 nM | 1860 nM | – | – | –
21 min | 6.6 min | 1530 nM | O=C(Nc1ccc([N+](=O)[O-])cc1Cl)c1cc(Cl)ccc1O [NICLOSAMIDE] | 300 nM | 360 nM | 400 nM | 620 nM | IC50 [5]: > 10000 nM; half-life [10]: 33.6 min; AUC(0-t) [11]: 536 ng·h/mL; AUC(0-inf) [12]: 536 ng·h/mL; MRT inf [13]: 24.2 min; Vz [14]: 0.0025 mg/ng/mL; Vdss [16]: 0.0015 mg/ng/mL; Cp [17]: 0.12 ng/mL
